Laboratory results: ChEMBL document CHEMBL2346557 (Bioorg Med Chem, 2013)
pIC50: −log10 of the molar value. Converted amounts (≈) assume the structure as drawn. The source made the active and inactive calls. The calls are words filed in the database; no cut-off is given here.

Tests used:
Cytochrome P450 3A4 [1] = target: T1, Cytochrome P450 3A4 (Homo sapiens, UniProt P08684); experiment: Induction of CYP3A4 in human hepatocytes; assay type: ADME, cell-based, Hepatocyte
Method in brief: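 Cryopreserved hepatocytes from 3 human donors were cultured on collagen for 3 days, then dosed daily in fresh medium with 1, 10 or 100 μM compound, vehicle, or rifampin as positive control. CYP3A4 activity was read 24 h after the last dose using testosterone as probe substrate, analysed by LC/MS/MS. Induction is expressed as % of positive control; >40% in any donor counts as a potential inducer.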

[2] = target: Voltage-gated inwardly rectifying potassium channel KCNH2 (Homo sapiens, UniProt Q12809); experiment: Inhibition of human ERG
Cytochrome P450 3A4 [3] = target: T1, Cytochrome P450 3A4; experiment: Inhibition of CYP3A4 (unknown origin); assay type: ADME
Caco-2 = experiment: Apparent permeability from apical to basolateral side of human Caco2 cells; assay type: ADME, cell-based
Method in brief: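 Caco-2 monolayer permeability measured in the apical-to-basolateral direction and reported as Papp (10−6 cm/s); the efflux ratio was also determined.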

Cytochrome P450 2D6 = Cytochrome P450 2D6 (Homo sapiens, UniProt P10635); experiment: Inhibition of CYP2D6 (unknown origin); assay type: ADME
[4] = Solubility of the compound; assay type: physicochemical
Canis familiaris [5] = experiment: Oral bioavailability in beagle dog at 30 mg/kg; assay type: ADME, organism-based, Canis lupus familiaris; conditions: in vivo
Method in brief: (§1)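 Beagles (n = 3) were given an oral emulsion in 30% Labrafil. Blood was collected at 0, 5, 15 and 30 min and at 1, 2, 4, 8 and 24 h. Bioavailability was derived relative to IV dosing.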

Rattus norvegicus [6] = experiment: Oral bioavailability in Sprague-Dawley rat at 50 mg/kg; assay type: ADME, organism-based; conditions: in vivo
Method in brief: (§2)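 Sprague–Dawley rats (n = 3) were dosed orally with an emulsion in 30% Labrafil. Blood was sampled from 0 to 24 h (0, 5, 15, 30 min; 1, 2, 4, 8, 24 h). Bioavailability was derived against the IV arm.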

[7] = Volume of distribution at steady state in Sprague-Dawley rat at 10 mg/kg, iv; assay type: ADME, organism-based; set-up: dose 10 mg/kg, route intravenous; conditions: in vivo, read-out: Vdss
[8] = Tmax in Sprague-Dawley rat at 50 mg/kg, po; assay type: ADME, organism-based; set-up: dose 50 mg/kg, route oral; conditions: in vivo; method in brief: as §2
[9] = Clearance in beagle dog at 10 mg/kg, iv; assay type: ADME, organism-based, Canis lupus familiaris; set-up: dose 10 mg/kg, route intravenous; conditions: in vivo
Canis familiaris [10] = experiment: Total unbound AUC (0 to infinity) in beagle dog at 30 mg/kg, po; assay type: ADME, organism-based, Canis lupus familiaris; set-up: dose 30 mg/kg, route oral; conditions: in vivo; method in brief: as §1
Rattus norvegicus [11] = experiment: Total unbound AUC (0 to infinity) in Sprague-Dawley rat at 50 mg/kg, po; assay type: ADME, organism-based; set-up: dose 50 mg/kg, route oral; conditions: in vivo; method in brief: as §2
Canis familiaris [12] = experiment: Total unbound AUC (0 to infinity) in beagle dog at 10 mg/kg, iv; assay type: ADME, organism-based, Canis lupus familiaris; set-up: dose 10 mg/kg, route intravenous; conditions: in vivo
[13] = Terminal half life in beagle dog at 10 mg/kg, iv; assay type: ADME, organism-based, Canis lupus familiaris; set-up: dose 10 mg/kg, route intravenous; conditions: in vivo, read-out: beta t1/2 (converted)
[14] = Terminal half life in Sprague-Dawley rat at 50 mg/kg, po; assay type: ADME, organism-based; set-up: dose 50 mg/kg, route oral; conditions: in vivo, read-out: beta t1/2 (converted); method in brief: as §2
[15] = Metabolic stability in mouse liver microsomes assessed as compound remaining at 2 uM measured at 1 hr; assay type: ADME, Microsome; conditions: read-out: Stability
Method in brief: (§3)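 Liver microsomes (human, or male monkey, dog, rat or mouse) at 0.5 mg/mL final with 2 µM compound, 5 mM MgCl2 and 5 mM PBS. The reaction was started with 1 mM NADPH and run at 37 °C. Verapamil was the positive control; water replaced NADPH in the negative control. Read-out was percent parent remaining at 1 h.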

[16] = Metabolic stability in human liver microsomes assessed as compound remaining at 2 uM measured at 1 hr; assay type: ADME, Microsome; conditions: read-out: Stability; method in brief: as §3
[17] = Volume of distribution at steady state in CD1 mouse at 10 mg/kg, iv; assay type: ADME, organism-based; set-up: dose 10 mg/kg, route intravenous; conditions: in vivo, read-out: Vdss
Method in brief: (§4)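 CD1 mice (n = 3 per compound) given 10 mg/kg as a single tail-vein injection in a pH 7.0 solution of 10% ethanol plus PEG400 (some compounds also with 10% DMSO). Blood was sampled at 0, 5, 15 and 30 min and 1, 2, 4, 8 and 24 h. Parameters were derived from the plasma concentration–time profiles.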

[18] = AUClast in CD1 mouse at 50 mg/kg, po; assay type: ADME, organism-based; set-up: time 0 - last, dose 50 mg/kg, route oral; conditions: plasma
Method in brief: (§5)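 CD1 mice (n = 3 per compound) were dosed orally at 50 mg/kg as an aqueous emulsion in 30% Labrafil. Blood was drawn at 0, 5, 15 and 30 min and 1, 2, 4, 8 and 24 h. Bioavailability and other parameters were calculated from the plasma profiles and compared against the intravenous arm.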

[19] = Tmax in CD1 mouse at 50 mg/kg, po; assay type: ADME, organism-based; set-up: dose 50 mg/kg, route oral; conditions: in vivo; method in brief: as §5
[20] = Clearance in CD1 mouse at 10 mg/kg, iv; assay type: ADME, organism-based; set-up: dose 10 mg/kg, route intravenous; conditions: in vivo; method in brief: as §4
[21] = target: T2, Glucocorticoid receptor (Homo sapiens) (UniProt P04150); experiment: Transactivation of glucocorticoid receptor in HEK293 cells co-transfected with GRE assessed as induction of GRE-dependent gene expression at 100 ug/ml after 6 hrs by luciferase reporter gene assay; assay type: cell-based
T2 sequence (whole entry): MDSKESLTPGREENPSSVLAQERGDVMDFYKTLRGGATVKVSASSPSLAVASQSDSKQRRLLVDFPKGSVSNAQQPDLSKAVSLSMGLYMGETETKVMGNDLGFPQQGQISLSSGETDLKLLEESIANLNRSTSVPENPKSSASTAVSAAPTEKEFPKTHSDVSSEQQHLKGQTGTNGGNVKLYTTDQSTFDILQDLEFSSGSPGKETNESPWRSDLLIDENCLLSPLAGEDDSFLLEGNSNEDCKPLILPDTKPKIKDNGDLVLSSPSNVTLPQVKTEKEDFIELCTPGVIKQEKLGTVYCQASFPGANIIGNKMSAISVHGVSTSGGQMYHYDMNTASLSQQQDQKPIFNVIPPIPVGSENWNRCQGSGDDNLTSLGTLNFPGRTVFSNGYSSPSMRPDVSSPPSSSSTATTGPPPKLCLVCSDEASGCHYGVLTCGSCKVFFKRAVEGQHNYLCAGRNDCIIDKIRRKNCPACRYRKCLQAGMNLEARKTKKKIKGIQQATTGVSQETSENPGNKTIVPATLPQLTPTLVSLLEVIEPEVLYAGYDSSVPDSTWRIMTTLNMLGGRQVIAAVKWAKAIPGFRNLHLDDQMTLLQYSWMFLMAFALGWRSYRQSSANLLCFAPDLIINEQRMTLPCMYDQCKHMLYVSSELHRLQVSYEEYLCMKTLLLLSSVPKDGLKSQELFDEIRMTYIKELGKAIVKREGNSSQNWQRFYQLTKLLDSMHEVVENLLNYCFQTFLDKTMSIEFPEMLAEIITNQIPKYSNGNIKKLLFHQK
Method in brief: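 HEK-293 cells stably transfected with a GRE-driven luciferase reporter were exposed to drug at 0.01–100 μg/ml for 6 h. Cells were washed with PBS and lysed, and luciferase activity was measured by luminometer.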

[22] = Mean residence time in CD1 mouse at 10 mg/kg, iv; assay type: ADME, organism-based; set-up: dose 10 mg/kg, route intravenous; conditions: in vivo; method in brief: as §4
Mus musculus = experiment: Total unbound AUC (0 to infinity) in CD1 mouse at 10 mg/kg, iv; assay type: ADME, organism-based; set-up: dose 10 mg/kg, route intravenous; conditions: in vivo
[23] = Terminal half life in CD1 mouse at 10 mg/kg, iv; assay type: ADME, organism-based; set-up: dose 10 mg/kg, route intravenous; conditions: in vivo, read-out: beta t1/2 (converted); method in brief: as §4
[24] = Terminal half life in CD1 mouse at 50 mg/kg, po; assay type: ADME, organism-based; set-up: dose 50 mg/kg, route oral; conditions: in vivo, read-out: beta t1/2 (converted); method in brief: as §5
[25] = Terminal half life in Sprague-Dawley rat at 10 mg/kg, iv; assay type: ADME, organism-based; set-up: dose 10 mg/kg, route intravenous; conditions: in vivo, read-out: beta t1/2 (converted)

T1 sequence (P08684 whole entry): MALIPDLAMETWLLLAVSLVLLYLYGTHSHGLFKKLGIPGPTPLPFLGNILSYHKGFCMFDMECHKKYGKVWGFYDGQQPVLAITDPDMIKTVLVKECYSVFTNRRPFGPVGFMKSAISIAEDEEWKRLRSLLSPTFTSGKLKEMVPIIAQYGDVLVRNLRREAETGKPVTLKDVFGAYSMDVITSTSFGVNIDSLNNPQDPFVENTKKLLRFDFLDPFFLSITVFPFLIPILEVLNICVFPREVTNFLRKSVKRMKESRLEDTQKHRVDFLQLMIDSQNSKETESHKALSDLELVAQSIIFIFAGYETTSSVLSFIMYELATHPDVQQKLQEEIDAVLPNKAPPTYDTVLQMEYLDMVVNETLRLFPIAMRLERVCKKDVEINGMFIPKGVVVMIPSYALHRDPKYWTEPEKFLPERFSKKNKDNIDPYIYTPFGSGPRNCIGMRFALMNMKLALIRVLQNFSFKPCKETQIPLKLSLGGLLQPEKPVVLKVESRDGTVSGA
Sequence of Cytochrome P450 2D6 (P10635 whole entry): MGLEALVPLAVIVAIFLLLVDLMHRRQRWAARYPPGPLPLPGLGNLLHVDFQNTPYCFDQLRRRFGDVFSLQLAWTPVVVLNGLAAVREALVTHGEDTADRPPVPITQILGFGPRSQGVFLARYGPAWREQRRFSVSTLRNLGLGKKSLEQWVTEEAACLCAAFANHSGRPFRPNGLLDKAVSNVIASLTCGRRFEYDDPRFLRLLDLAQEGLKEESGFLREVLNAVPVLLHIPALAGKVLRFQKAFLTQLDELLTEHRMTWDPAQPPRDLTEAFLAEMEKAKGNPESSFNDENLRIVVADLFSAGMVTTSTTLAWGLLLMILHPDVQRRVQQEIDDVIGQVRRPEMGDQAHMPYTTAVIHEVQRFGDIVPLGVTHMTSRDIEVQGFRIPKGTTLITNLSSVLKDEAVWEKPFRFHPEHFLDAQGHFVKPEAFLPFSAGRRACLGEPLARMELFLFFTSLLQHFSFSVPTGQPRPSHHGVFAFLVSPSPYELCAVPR
Sequence of Voltage-gated inwardly rectifying potassium channel KCNH2 (Q12809 whole entry): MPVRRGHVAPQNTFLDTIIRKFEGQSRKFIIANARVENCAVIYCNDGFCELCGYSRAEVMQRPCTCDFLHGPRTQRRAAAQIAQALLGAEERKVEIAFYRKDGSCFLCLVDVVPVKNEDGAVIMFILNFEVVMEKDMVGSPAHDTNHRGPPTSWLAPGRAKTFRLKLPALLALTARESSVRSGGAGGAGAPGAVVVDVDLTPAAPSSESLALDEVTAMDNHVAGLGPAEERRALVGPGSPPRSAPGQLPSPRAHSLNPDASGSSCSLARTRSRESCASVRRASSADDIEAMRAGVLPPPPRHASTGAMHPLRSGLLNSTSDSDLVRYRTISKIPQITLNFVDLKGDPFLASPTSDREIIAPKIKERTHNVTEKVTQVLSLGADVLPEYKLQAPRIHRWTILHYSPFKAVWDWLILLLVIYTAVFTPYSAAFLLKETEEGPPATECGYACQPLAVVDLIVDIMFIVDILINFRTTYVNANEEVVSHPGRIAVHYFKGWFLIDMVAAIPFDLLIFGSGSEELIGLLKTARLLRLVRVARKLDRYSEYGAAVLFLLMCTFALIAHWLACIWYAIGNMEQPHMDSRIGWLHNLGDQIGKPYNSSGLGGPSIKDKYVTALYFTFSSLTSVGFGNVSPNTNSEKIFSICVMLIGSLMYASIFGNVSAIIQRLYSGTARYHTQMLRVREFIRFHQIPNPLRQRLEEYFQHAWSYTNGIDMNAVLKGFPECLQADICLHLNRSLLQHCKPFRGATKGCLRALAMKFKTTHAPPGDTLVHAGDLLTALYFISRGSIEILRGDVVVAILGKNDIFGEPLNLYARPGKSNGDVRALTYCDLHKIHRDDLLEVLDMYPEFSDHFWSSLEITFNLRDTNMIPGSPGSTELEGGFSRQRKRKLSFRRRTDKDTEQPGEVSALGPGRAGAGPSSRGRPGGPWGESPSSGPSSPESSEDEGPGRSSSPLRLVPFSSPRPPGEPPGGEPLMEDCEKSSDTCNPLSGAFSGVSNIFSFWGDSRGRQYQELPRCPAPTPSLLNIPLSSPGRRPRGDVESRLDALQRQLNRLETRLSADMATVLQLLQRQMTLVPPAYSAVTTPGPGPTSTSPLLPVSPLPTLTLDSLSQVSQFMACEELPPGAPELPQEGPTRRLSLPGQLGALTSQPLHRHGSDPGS

Activity (Cytochrome P450 3A4 [1]): 24%
pIC50 (Cytochrome P450 3A4 [3]): < 4.30
Papp (Caco-2): 11.2 ×10⁻⁶ cm/s
pIC50 (Cytochrome P450 2D6): < 4.30
solubility [4]: 187 µM (≈ 66.7 µg/mL)
F (Canis familiaris [5]): 53.2%
F (Rattus norvegicus [6]): 47.8%
Vd [7]: 0.77 L/kg
Tmax [8]: 4 h
clearance [9]: 24.7 mL/min/kg
fAUC (Canis familiaris [10]): 10844 ng·h/mL
fAUC (Rattus norvegicus [11]): 19937 ng·h/mL
fAUC (Canis familiaris [12]): 6791 ng·h/mL
half-life [13]: 5.42 h
half-life [14]: 2.29 h
remaining at 1 h, 2 µM [15]: 88.8%
remaining at 1 h, 2 µM [16]: 82%
Vd [17]: 0.757 L/kg
AUC(0-t) [18]: 32900 ng·h/mL
Tmax [19]: 2 h
clearance [20]: 18.8 mL/min/kg
Activity [21]: inactive
MRT [22]: 0.667 h
fAUC (Mus musculus): 8842 ng·h/mL
half-life [23]: 0.354 h
half-life [24]: 0.678 h
half-life [25]: 0.58 h
Structure (SMILES): C[C@@H]1C[C@H]2[C@@H]3CCC4=CC(=O)C=C[C@]4(C)C3=CC[C@]2(C)[C@@]1(O)C(=O)CO [VAMOROLONE]
pIC50 [2]: 4.70
